The results in this text go back to ChEMBL document CHEMBL3593245 (J Med Chem, 2015).

The target of data set [1] is T1, Rap guanine nucleotide exchange factor 4 (Mus musculus, UniProt Q9EQZ6).
T1 sequence (Q9EQZ6 whole entry): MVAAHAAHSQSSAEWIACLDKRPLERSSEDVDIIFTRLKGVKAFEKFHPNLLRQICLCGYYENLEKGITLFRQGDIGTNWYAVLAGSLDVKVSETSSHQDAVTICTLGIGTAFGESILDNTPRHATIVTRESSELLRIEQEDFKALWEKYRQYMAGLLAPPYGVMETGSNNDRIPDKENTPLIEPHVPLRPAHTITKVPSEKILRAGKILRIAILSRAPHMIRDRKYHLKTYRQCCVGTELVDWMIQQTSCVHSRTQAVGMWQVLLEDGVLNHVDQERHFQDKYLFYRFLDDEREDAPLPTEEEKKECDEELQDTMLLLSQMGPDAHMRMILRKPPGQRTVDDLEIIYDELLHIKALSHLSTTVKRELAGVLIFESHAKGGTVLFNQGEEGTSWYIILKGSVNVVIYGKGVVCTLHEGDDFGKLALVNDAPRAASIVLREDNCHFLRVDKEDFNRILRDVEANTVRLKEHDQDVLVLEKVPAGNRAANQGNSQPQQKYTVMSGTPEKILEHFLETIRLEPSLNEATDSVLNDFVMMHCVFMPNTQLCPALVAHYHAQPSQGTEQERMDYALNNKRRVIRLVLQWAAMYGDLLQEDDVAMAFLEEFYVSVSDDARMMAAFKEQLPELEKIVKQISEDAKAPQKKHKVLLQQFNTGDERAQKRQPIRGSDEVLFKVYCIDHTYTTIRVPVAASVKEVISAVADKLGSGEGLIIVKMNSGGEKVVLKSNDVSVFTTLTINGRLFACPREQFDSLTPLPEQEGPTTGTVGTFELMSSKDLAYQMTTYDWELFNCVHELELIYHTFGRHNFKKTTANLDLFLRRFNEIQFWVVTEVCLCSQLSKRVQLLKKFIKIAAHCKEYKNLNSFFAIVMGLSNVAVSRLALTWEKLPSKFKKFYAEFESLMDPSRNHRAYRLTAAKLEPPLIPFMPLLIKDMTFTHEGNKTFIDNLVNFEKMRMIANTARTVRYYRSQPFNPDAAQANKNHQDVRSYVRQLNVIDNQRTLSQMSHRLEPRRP
The experiment in a line: Displacement of 8-NBD-cAMP from mouse recombinant EPAC2 by fluorescence assay.

Data set [2] concerns the target T2, Rap guanine nucleotide exchange factor 4 (Mus musculus) (UniProt Q9EQZ6).
T2 sequence (whole entry): T1 sequence (Q9EQZ6 whole entry)
The experiment in a line: Ratio of cAMP IC50 to compound IC50 for displacement of 8-NBD-cAMP from mouse recombinant EPAC2 by fluorescence assay.

Data set [3] concerns the target T3, Rap guanine nucleotide exchange factor 3 (Homo sapiens, UniProt O95398).
T3 sequence (O95398 whole entry): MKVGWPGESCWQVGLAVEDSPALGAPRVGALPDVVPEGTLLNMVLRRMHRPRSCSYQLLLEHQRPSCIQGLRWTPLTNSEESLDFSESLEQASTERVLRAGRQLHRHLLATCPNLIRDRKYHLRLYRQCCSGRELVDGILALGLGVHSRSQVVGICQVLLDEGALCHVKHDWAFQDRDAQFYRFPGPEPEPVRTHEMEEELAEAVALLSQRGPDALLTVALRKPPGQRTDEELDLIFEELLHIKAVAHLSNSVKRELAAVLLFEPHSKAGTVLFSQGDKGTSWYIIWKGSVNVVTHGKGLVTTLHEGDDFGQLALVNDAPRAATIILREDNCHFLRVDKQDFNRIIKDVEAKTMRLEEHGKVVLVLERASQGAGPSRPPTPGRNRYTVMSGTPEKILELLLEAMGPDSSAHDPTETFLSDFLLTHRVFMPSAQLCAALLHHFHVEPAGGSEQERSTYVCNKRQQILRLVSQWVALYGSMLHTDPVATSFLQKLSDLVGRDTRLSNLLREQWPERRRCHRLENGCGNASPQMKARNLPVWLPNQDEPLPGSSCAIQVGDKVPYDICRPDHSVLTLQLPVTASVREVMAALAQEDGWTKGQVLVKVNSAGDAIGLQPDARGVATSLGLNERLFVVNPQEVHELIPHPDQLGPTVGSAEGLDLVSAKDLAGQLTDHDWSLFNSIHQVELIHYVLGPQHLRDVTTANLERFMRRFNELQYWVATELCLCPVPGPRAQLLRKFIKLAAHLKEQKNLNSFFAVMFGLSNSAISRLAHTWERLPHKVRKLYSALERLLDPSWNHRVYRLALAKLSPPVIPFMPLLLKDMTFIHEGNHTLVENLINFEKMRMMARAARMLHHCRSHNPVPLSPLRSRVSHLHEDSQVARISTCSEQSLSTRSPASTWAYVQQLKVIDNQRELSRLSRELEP
The experiment in a line: Antagonist activity at human recombinant EPAC1 assessed as inhibition of Rap1b-bGDP exchange activity.

The nature of data set [4]: […] solubility of the compound in water after 24 hrs by HPLC analysis. It is filed as physicochemical. As to conditions: for solubility: buffer, 24 h; call rule not given here.
The nature of data set [5]: […] solubility of the compound in ethanol after 24 hrs by HPLC analysis. The data set is classed as physicochemical. In outline:
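10–15 mg of solid added to 0.1–0.6 mL ethanol, shaken 24 h at 25 °C, then centrifuged and filtered. Supernatant (5 μL) injected on C18 reverse-phase HPLC with UV detection at 270 and 254 nm. Quantified by one-point calibration against standards of known concentration.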

For data set [6], the target named is T3, Rap guanine nucleotide exchange factor 3. The experiment in a line: Antagonist activity at EPAC1 (unknown origin) assessed as cAMP-induced guanine nucleotide exchange factor activity.

Molecules are shown by their SMILES. ≈ marks a conversion by molar mass, not a printed value.

In the case of `CC(C)(C)c1cc(C(=O)/C(C#N)=N/Nc2cccc(CO)c2)no1`, the IC50 result in data set [1] is “Not Active”.

With `CC(C)(C)c1cc(C(=O)/C(C#N)=N/Nc2cccc([N+](=O)[O-])c2)no1`, the IC50 in data set [1] (read-out: IC50) was determined as 31.3 µM. In addition, the Ratio IC50 in data set [2] is 1.

On to `CC(C)(C)c1cc(C(=O)/C(C#N)=N/Nc2cccc(C#N)c2)no1`, for which the IC50 in data set [1] (read-out: IC50) was 67.8 µM.

As for `CC(C)(C)c1cc(C(=O)N/N=C/c2cccc(Cl)c2)no1`, in data set [1], the concentration for half-maximal inhibition (IC50) result is “Not Active”.

Take `CC(C)(C)c1cc(C(=O)/C(C#N)=N/Nc2ccc(C(F)(F)F)c(Cl)c2)no1`: the IC50 in data set [3] was found to be 4.3 µM.

Turning to `N#C/C(=N\Nc1cc(Cl)c(Cl)c(Cl)c1)C(=O)c1cc(C2CCCCC2)on1`, in data set [3], the concentration for half-maximal inhibition (IC50) came out at 4 µM. This compound also came in with a solubility in data set [4] of 0.0237 mM (≈ 10.1 µg/mL). The compound further returned a solubility at 24 h in data set [5] of 8.5 mM (≈ 3620 µg/mL).

As to `CC(C)(C)c1cc(C(=O)/C(C#N)=N/Nc2ccc(Cl)c(F)c2)no1`, the IC50 in data set [1] (read-out: IC50) came to 4.3 µM. In addition, the Ratio IC50 in data set [2] turned out to be 7.4.

As to `CCOC(=O)c1cccc(N/N=C(\C#N)C(=O)c2cc(C(C)(C)C)on2)c1`, in data set [1] (read-out: IC50), the 50% inhibitory concentration (IC50) is 71.4 µM.

Regarding `N#C/C(=N\Nc1cccc(Cl)c1)C(=O)c1cc(-c2ccccc2)on1`, the 50% inhibitory concentration (IC50) entry in data set [1] is “Not Active”.

As for `CC(C)(C)c1cc(C(=O)/C(C#N)=N/Nc2cc(F)cc(F)c2)no1`, the IC50 in data set [1] (read-out: IC50) came out at 5.3 µM. Further, in data set [2], the Ratio IC50 was determined as 6.

Regarding `N#C/C(=N\Nc1cc(Cl)c(Cl)c(Cl)c1)C(=O)c1cc(-c2ccccc2)on1`, the half-maximal inhibitory concentration (IC50) result in data set [1] is on record as “Not Active”.

Regarding `CC(C)(C)c1cc(C(=O)/C(C#N)=N/Nc2ccccc2)no1`, in data set [2], the Ratio IC50 worked out at 0.5.

As to `CC(C)(C)c1cc(C(=O)/C(C#N)=N/Nc2cc(F)cc(Cl)c2)no1`, the 50% inhibitory concentration (IC50) in data set [1] (read-out: IC50) is 2.5 µM; in data set [3], 11.6 µM. Also, the Ratio IC50 in data set [2] stood at 12.8.

As for `Cc1cc(C(=O)/C(C#N)=N/Nc2cccc(Cl)c2)no1`, in data set [1], the IC50 result was “Not Active”.

With `CC(C)(C)c1cc(C(=O)/C(C#N)=N/Nc2cc(F)c(F)c(F)c2)no1`, in data set [3], the IC50 was 8.9 µM. The compound further had a solubility in data set [4] of 0.216 mM (≈ 75.7 µg/mL). The concentration in solution in data set [5] (solubility at 24 h) was 81.6 mM (≈ 28600 µg/mL).

Take `CC(C)(C)c1cc(NC(=O)c2cccc(Cl)c2)no1`: the IC50 entry in data set [1] is listed as “Not Active”.

Turning to `CC(C)(C)c1cc(C(=O)/C(C#N)=N/Nc2cccc(Cl)c2Cl)no1`, the Ratio IC50 in data set [2] is 0.9.

Consider `CC(C)(C)c1cc(C(=O)/C(C#N)=N/Nc2cc(Cl)cc(C(F)(F)F)c2)no1`, for which the IC50 turned out to be 1.6 µM in data set [1] (read-out: IC50) and 5.7 µM in data set [3]. Besides, the solubility at 24 h in data set [5] amounted to 36.6 mM (≈ 14600 µg/mL).

As to `CC(C)(C)c1cc(C(=O)/C(C#N)=N/Nc2ccc(Cl)cc2)no1`, the Ratio IC50 in data set [2] is 1.2.

Turning to `CC(C)(C)c1cc(C(=O)/C(C#N)=N/Nc2cc(Cl)cc(Cl)c2)no1`, the Ratio IC50 in data set [2] stood at 16.8.

As to `Cc1cc(NC(=O)/C(C#N)=N/Nc2cccc(Cl)c2)no1`, the IC50 result in data set [1] was “Not Active”.

For `CC(C)(C)c1cc(C(=O)/C(C#N)=N/Nc2cc(Cl)ccc2Cl)no1`, the Ratio IC50 in data set [2] came out at 4.4.

As to `N#C/C(=N\Nc1cccc(Cl)c1)C(=O)c1cc(C2CCCCC2)on1`, the half-inhibitory concentration (IC50) in data set [1] (read-out: IC50) came to 11.3 µM. In data set [2], the Ratio IC50 was determined as 2.8.

For `CC(C)(C)c1cc(-c2n[nH]c(N)c2/N=N/c2cccc(Cl)c2)no1`, in data set [1], the IC50 result is reported as “Not Active”.

With `CC(=O)c1cccc(N/N=C(\C#N)C(=O)c2cc(C(C)(C)C)on2)c1`, the IC50 result in data set [1] was “Not Active”.

In the case of `COc1cccc(N/N=C(\C#N)C(=O)c2cc(C(C)(C)C)on2)c1`, the half-inhibitory concentration (IC50) result in data set [1] is “Not Active”.

For `CC(C)(C)c1cc(C(=O)/C(C#N)=N/Nc2cccc(Cl)c2)no1`, the half-inhibitory concentration (IC50) in data set [6] and in data set [3] was 10.8 µM each time. Besides, the solubility at 24 h in data set [4] (water) came out at 0.018 mM (≈ 5.95 µg/mL); in data set [5], 45.3 mM (≈ 15000 µg/mL).

In the case of `CC(C)(C)c1cc(C(=O)/C(C#N)=N/Nc2cc(C(F)(F)F)cc(C(F)(F)F)c2)no1`, the IC50 in data set [1] (read-out: IC50) was 6.4 µM; in data set [3], 5.7 µM. The compound also returned a solubility in data set [4] of 0.968 mM (≈ 418 µg/mL). For the same compound, the solubility at 24 h in data set [5] was more than 347 mM.

As to `N#C/C(=N\Nc1cccc(Cl)c1)C(=O)c1cc(C2CC2)on1`, the half-inhibitory concentration (IC50) in data set [1] (read-out: IC50) amounted to 60 µM.

As to `N#C/C(=N\Nc1cc(Cl)cc(Cl)c1)C(=O)c1cc(C2CCCCC2)on1`, the half-inhibitory concentration (IC50) in data set [3] came to 2.6 µM.

For `CC(C)(C)c1cc(NC(=O)Nc2cccc(Cl)c2)no1`, the IC50 entry in data set [1] is recorded as “Not Active”.

`CC(C)(C)c1cc(NC(=O)/C(C#N)=N/Nc2cccc(Cl)c2)no1`: the half-maximal inhibitory concentration (IC50) result in data set [1] was “Not Active”.

In the case of `CC(C)(C)c1cc(C(=O)/C(C#N)=N/Nc2ccc(Cl)c(C(F)(F)F)c2)no1`, the concentration for half-maximal inhibition (IC50) in data set [3] amounted to 9.7 µM.

For `CC(C)(C)c1cc(C(=O)/C(C#N)=N/Nc2ccc(F)c(Cl)c2)no1`, the results for the IC50 in data set [1] (read-out: IC50) and in data set [3] were 2.7 µM and 7.8 µM, respectively. In addition, the Ratio IC50 in data set [2] was determined as 11.9. This compound also showed a solubility in data set [4] of 0.2368 mM (≈ 82.6 µg/mL). Also, in data set [5], the solubility at 24 h came out at 23.5 mM (≈ 8200 µg/mL).

As for `N#C/C(=N\Nc1cc(Cl)c(Cl)c(Cl)c1)C(=O)c1cc(C2CC2)on1`, in data set [3], the IC50 came out at 4.1 µM.

As to `CC(C)(C)c1cc(C(=O)/C(C#N)=N/Nc2ccc(Cl)c(Cl)c2)no1`, the Ratio IC50 in data set [2] was determined as 10.7.

Regarding `CC(C)(C)c1cc(C(=O)Nc2cccc(Cl)c2)no1`, the IC50 entry in data set [1] was “Not Active”.

For the compound `CC(C)(C)c1cc(C(=O)/C(C#N)=N/Nc2ccccc2Cl)no1`, the Ratio IC50 in data set [2] was determined as 1.1.

With `CC(C)(C)c1cc(C(=O)/C(C#N)=N/Nc2cc(Cl)c(Cl)c(Cl)c2)no1`, the values for the half-inhibitory concentration (IC50) in data set [1] (read-out: IC50) and in data set [3] were 0.9 µM and 2.4 µM, respectively. In data set [4], this compound returned a solubility of 0.0318 mM (≈ 12.7 µg/mL). This compound also returned a solubility at 24 h in data set [5] of 10.9 mM (≈ 4360 µg/mL).

As a reminder, the IC50 is the concentration at which inhibition is half-maximal. Broadly, the solubility is the dissolved amount per volume that the medium holds. Read a low solubility as little dissolved substance.
